In ChEMBL document CHEMBL4715933, “Identification of Potent Reverse Indazole Inhibitors for HPK1” (ACS Med Chem Lett, 2021):

How the values were obtained:
[1] = species: Homo sapiens; experiment: Selectivity ratio of IC50 for JAK1 (unknown origin) by ATP competitive binding assay to IC50 for N-terminal GST-tagged human recombinant HPK1 (1 to 346 residues ) expressed in baculovirus-infected Sf9 cells by HTRF lanthascreen binding assay
Procedure, shortened: (§1)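 Ratio of off-target kinase IC50 (JAK1, JAK2 or CDK2) to HPK1 IC50. The off-target kinase assays were run at ATP approximately equal to Km(ATP). HPK1 IC50 came from the tracer-displacement assay with tracer at approximately Kd(tracer).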

[2] = species: Homo sapiens; experiment: Selectivity ratio of IC50 for CDK2 (unknown origin) by ATP competitive binding assay to IC50 for N-terminal GST-tagged human recombinant HPK1 (1 to 346 residues ) expressed in baculovirus-infected Sf9 cells by HTRF lanthascreen binding assay; procedure, shortened: as §1
[3] = biological target: T1, Mitogen-activated protein kinase kinase kinase kinase 1 (Homo sapiens, UniProt Q92918); experiment: Displacement of Tracer 222 from N-terminal GST-tagged human recombinant HPK1 (1 to 346 residues ) expressed in baculovirus-infected Sf9 cells incubated for 1 hr by HTRF lanthascreen binding assay
Procedure, shortened: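 Binding (tracer-displacement) format run with tracer at a concentration approximately equal to its Kd; IC50 derived from displacement.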
Target sequence in this assay (Q92918 whole entry, the tested form may be a part): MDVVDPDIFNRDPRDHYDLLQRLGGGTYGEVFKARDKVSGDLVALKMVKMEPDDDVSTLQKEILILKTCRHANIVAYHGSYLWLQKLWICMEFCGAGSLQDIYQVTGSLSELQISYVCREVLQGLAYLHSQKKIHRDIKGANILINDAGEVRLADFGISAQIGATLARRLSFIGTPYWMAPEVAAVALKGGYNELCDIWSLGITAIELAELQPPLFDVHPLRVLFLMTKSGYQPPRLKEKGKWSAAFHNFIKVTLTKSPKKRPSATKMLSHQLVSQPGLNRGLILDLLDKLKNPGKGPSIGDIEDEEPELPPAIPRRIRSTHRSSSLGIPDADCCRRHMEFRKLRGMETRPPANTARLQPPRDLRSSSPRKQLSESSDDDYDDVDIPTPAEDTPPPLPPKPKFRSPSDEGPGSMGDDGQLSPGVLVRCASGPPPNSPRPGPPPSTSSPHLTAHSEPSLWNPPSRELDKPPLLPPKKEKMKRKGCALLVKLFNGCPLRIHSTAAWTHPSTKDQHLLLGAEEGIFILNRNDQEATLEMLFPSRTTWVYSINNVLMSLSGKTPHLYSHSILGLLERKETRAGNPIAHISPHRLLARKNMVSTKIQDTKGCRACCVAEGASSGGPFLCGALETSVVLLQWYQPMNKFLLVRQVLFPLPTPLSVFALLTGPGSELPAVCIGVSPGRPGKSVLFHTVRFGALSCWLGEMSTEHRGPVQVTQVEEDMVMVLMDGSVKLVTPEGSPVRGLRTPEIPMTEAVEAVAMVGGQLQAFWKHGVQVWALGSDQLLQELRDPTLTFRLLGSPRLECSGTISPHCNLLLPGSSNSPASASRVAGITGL

[4] = species: Homo sapiens; experiment: Selectivity ratio of IC50 for JAK2 (unknown origin) by ATP competitive binding assay to IC50 for N-terminal GST-tagged human recombinant HPK1 (1 to 346 residues ) expressed in baculovirus-infected Sf9 cells by HTRF lanthascreen binding assay; procedure, shortened: as §1
[5] = Unbound clearance in Wistar Han rat at 0.5 mg/kg, iv or 0.5 mg/kg, po; type: ADME, organism-based; conditions: in vivo
Procedure, shortened: (§2)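 Male Wistar Han rats given 0.5 mg/kg intravenously and 0.5 mg/kg orally, both as solutions in DMSO/PEG400/H2O. Plasma clearance, volume of distribution, half-life and oral bioavailability determined. Unbound parameters correct for plasma protein binding.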

[6] = Volume of distribution in Wistar Han rat at 0.5 mg/kg, iv or 0.5 mg/kg, po; type: ADME, organism-based; conditions: in vivo; procedure, shortened: as §2
[7] = biological target: T1, Mitogen-activated protein kinase kinase kinase kinase 1; experiment: Inhibition of HPK1 in human PBMC assessed as inhibition of SLP76 phosphorylation by ELISA
Procedure, shortened: (§3)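 Target-engagement assay in human peripheral blood mononuclear cells with ELISA readout of SLP76 phosphorylation. Total-cell IC50 reported. Unbound IC50 obtained by correcting for compound binding to the 10% FBS present in the assay medium.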
Target sequence in this assay (Q92918 whole entry, the tested form may be a part): as above

[8] = Half life in Wistar Han rat at 0.5 mg/kg, iv or 0.5 mg/kg, po; type: ADME, organism-based; conditions: in vivo; procedure, shortened: as §2
[9] = Unbound volume of distribution in Wistar Han rat at 0.5 mg/kg, iv or 0.5 mg/kg, po; type: ADME, organism-based; conditions: in vivo; procedure, shortened: as §2
[10] = Oral bioavailability in Wistar Han rat at 0.5 mg/kg; type: ADME, organism-based; conditions: in vivo; procedure, shortened: as §2
[11] = biological target: T1, Mitogen-activated protein kinase kinase kinase kinase 1; experiment: Inhibition of HPK1 in human PBMC assessed as unbound concentration required for inhibition of SLP76 phosphorylation by ELISA corrected to binding to 10% FBS; procedure, shortened: as §3
Target sequence in this assay (Q92918 whole entry, looked up, the tested form may be a part): as the sequence (Q92918 whole entry, the tested form may be a part) above

[12] = Apparent permeability of compound in dog MDCKII cells; type: ADME, cell-based, Canis lupus familiaris, MDCK-II; conditions: MDCK
[13] = Total Plasma clearance in Wistar Han rat at 0.5 mg/kg, iv or 0.5 mg/kg, po; type: ADME, organism-based; procedure, shortened: as §2
[14] = Half life in Wistar Han rat at 0.1 mg/kg, iv; type: ADME, organism-based; conditions: in vivo
Procedure, shortened: (§4)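 Male Wistar Han rats dosed intravenously at 0.1 mg/kg, given as a solution in DMSO/PEG400/H2O. Plasma PK parameters derived: total plasma clearance, volume of distribution, mean residence time and half-life. Unbound clearance accounts for plasma protein binding.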

[15] = Total Plasma clearance in Wistar Han rat at 0.1 mg/kg, iv; type: ADME, organism-based; procedure, shortened: as §4
[16] = Unbound clearance in Wistar Han rat at 0.1 mg/kg, iv; type: ADME, organism-based; conditions: in vivo; procedure, shortened: as §4
[17] = Volume of distribution in Wistar Han rat at 0.1 mg/kg, iv; type: ADME, organism-based; conditions: in vivo; procedure, shortened: as §4
[18] = Mean residence time in Wistar Han rat at 2 mg/kg, iv; type: ADME, organism-based; conditions: in vivo
Procedure, shortened: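 Male Wistar Han rats received a single intravenous dose of 2 mg/kg, formulated as a solution in 30% captisol/70% water. Mean residence time derived from plasma concentration–time data.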

[19] = Mean residence time in Wistar Han rat at 0.1 mg/kg, iv; type: ADME, organism-based; conditions: in vivo; procedure, shortened: as §4

Structure (SMILES) | Ratio IC50 [1] | Ratio IC50 [2] | IC50 [3] [nM] | Ratio IC50 [4] | also measured
CNC(=O)N1CCN(c2cccc(-n3ncc4cnc(-c5c(F)cccc5OC)cc43)n2)CC1 | 311 | 30 | 11 | 32 | 
Cc1cccc(F)c1-c1cc2c(cn1)cnn2-c1cnn(C)c1 |  |  | 1090 |  | 
COc1cccc(F)c1-c1cc2c(cn1)cnn2-c1cccc(N2CC(N)C2)n1 | 59 | 10 | 32 | 24 | 
COc1cccc(F)c1-c1cc2c(cn1)cnn2-c1cccc(N2CC3CCC(C2)N3C)n1 | 8960 | 61 | 1.1 | 1450 | CL free [5]: 1197 mL/min/kg; Vd [6]: 2.3 L/kg; IC50 [7]: 4000 nM; half-life [8]: 2.1 h; Vdu [9]: 143 L/kg; bioavailability [10]: 67%; fIC50 [11]: 0.3 µM; Papp [12]: 26 ×10⁻⁶ cm/s; clearance [13]: 19 mL/min/kg
COc1cccc(F)c1-c1cc2c(cn1)cnn2-c1ccccc1 | 10 |  | 1050 | 10 | 
COc1cccc(F)c1-c1cc2c(cn1)cnn2-c1cccc(N2CCOCC2)n1 | 92 | 12 | 34 | 18 | 
COc1cccc(F)c1-c1cc2c(cn1)cnn2-c1cccc(N2CC3(CCCNC3)C2)n1 | 792 | 45 | 13 | 177 | 
COc1cccc(F)c1-c1cc2c(cn1)cnn2-c1ccc(N2CCN(C)CC2)cn1 | 95 | 77 | 31 | 61 | 
Cc1cccc(C)c1-c1cc2c(cn1)cnn2-c1ccc(N2CCN(C)CC2)cc1 | 35 | 35 | 284 | 35 | 
COc1ccncc1-c1cc2c(cn1)cnn2-c1ccc(N2CCN(C)CC2)cc1 | 83 | 4 | 120 | 83 | 
COC(=O)N1CCN(c2cccc(-n3ncc4cnc(-c5c(F)cccc5OC)cc43)n2)CC1 | 65 | 11 | 32 | 5 | 
CNC1CCc2c1ccc(F)c2-c1cc2c(cn1)cnn2-c1ccc(N2CCN(C)CC2)cc1 (racemic) | 52 | 52 | 193 | 52 | 
COc1cccc(F)c1-c1cc2c(cnn2-c2cccc(N3CCN(C)CC3)n2)cc1C#N | 1320 | 115 | 2 | 130 | IC50 [7]: > 10000 nM; half-life [14]: 3.1 h; clearance [15]: 12 mL/min/kg; Papp [12]: < 14 ×10⁻⁶ cm/s; CL free [16]: 19913 mL/min/kg; Vd [17]: 2.3 L/kg
COc1cccc(F)c1-c1cc2c(cn1)cnn2-c1cccc(N2C[C@@H]3C[C@H]2CN3C)n1 | 5190 | 61 | 1.9 | 599 | CL free [5]: 2962 mL/min/kg; Vd [6]: 0.5 L/kg; IC50 [7]: 4300 nM; half-life [8]: 1.8 h; bioavailability [10]: > 100%; fIC50 [11]: 1.1 µM; Papp [12]: 34 ×10⁻⁶ cm/s; clearance [13]: 4.2 mL/min/kg
COc1cccc(F)c1-c1cc2c(cn1)cnn2-c1cccc(N2CC[C@H](N(C)C)C2)n1 | 3070 | 281 | 1.2 | 393 | IC50 [7]: > 10000 nM; half-life [14]: 1.2 h; clearance [15]: 4.8 mL/min/kg; Papp [12]: 30 ×10⁻⁶ cm/s; Vd [17]: 0.3 L/kg
Cc1cccc(F)c1-c1cc2c(cnn2-c2ccc(N3CCN(C)CC3)cc2)cc1C#N | 357 | 357 | 28 |  | IC50 [7]: > 10000 nM; half-life [14]: 2.2 h; clearance [15]: 151 mL/min/kg; Papp [12]: < 8 ×10⁻⁶ cm/s; Vd [17]: 18 L/kg
COc1cccc(F)c1-c1cc2c(cn1)cnn2-c1cccc(N2CCCC2)n1 |  |  | 109 |  | 
CN1CCN(c2ccc(-n3ncc4cnc(-c5ccccc5)cc43)cc2)CC1 | 12 |  | 826 | 12 | 
COc1cccc(F)c1-c1cc2c(cn1)cnn2-c1ccnc(N2CCN(C)CC2)n1 | 1480 | 10 | 6.7 | 125 | 
COc1cccc(F)c1-c1cc2c(cn1)cnn2-c1cccc(N2CCCCC2)n1 | 252 | 43 | 40 | 26 | 

Structure (SMILES) | Ratio IC50 [1] | Ratio IC50 [2] | IC50 [3] [nM] | Ratio IC50 [4] | also measured
COc1cccc(-n2ncc3cnc(-c4c(F)cccc4OC)cc32)n1 | 97 | 5 | 103 | 21 | 
COc1cccc(F)c1-c1cc2c(cn1)cnn2-c1cccc(N2CCN(C)CC2)n1 | 751 | 44 | 2.6 | 135 | IC50 [7]: 8000 nM; half-life [14]: 2.3 h; clearance [15]: 9.4 mL/min/kg; fIC50 [11]: 0.6 µM; Papp [12]: 28 ×10⁻⁶ cm/s; CL free [16]: 2171 mL/min/kg; Vd [17]: 1.1 L/kg
COc1cccc(F)c1-c1cc2c(cn1)cnn2-c1cc(Cl)cc(N2CCN(C)CC2)n1 | 347 | 597 | 1.8 | 134 | 
COc1cccc(F)c1-c1cc2c(cn1)cnn2-c1cccc(N2CCCC2=O)n1 |  |  | 213 |  | 
COc1cccc(F)c1-c1cc2c(cn1)cnn2-c1ccnc(N2CCN(C)CC2)c1 | 167 | 167 | 60 | 61 | 
COc1ccncc1-c1ccc2cnn(-c3ccnc(N4CCOCC4)c3)c2c1 | 4 |  | 2200 | 4 | clearance [15]: 31 mL/min/kg; Vd [17]: 2.1 L/kg; MRT [18]: 1.2 h
COc1cccc(F)c1-c1cc2c(cn1)cnn2-c1ccc(N2CCN(C)CC2)cc1 | 112 | 112 | 89 | 112 | 
COc1cccc(F)c1-c1cc2c(cn1)cnn2-c1cccc(N)n1 |  |  | 518 |  | 
CN1CCN(c2cc(-c3n[nH]c4cnc(-c5cnn6c5CCC6)cc34)ccn2)CC1 | 45 |  | 15 | 32 | MRT [19]: 1.9 h; clearance [15]: 130 mL/min/kg; Vd [17]: 15 L/kg
COc1cccc(F)c1-c1cc2c(cn1)cnn2-c1ccc(N2CCOCC2)cc1 | 99 |  | 101 | 99 | 
Cc1cccc(F)c1-c1cc2c(cn1)cnn2-c1ccc(N2CCN(C)CC2)cc1 | 83 | 83 | 121 | 83 | 
CNC1CCN(c2cccc(-n3ncc4cnc(-c5c(F)cccc5OC)cc43)n2)CC1 | 112 | 8.5 | 17 | 90 | 
COc1cccc(F)c1-c1cc2c(cn1)cnn2-c1cccc(N2CCN(C)CC2)c1 | 25 |  | 408 | 25 | 
CN1CCN(c2cc(-c3n[nH]c4ccc(-c5cnn6c5CCC6)cc34)ccn2)CC1 | 205 |  | 9.1 | 1110 | MRT [19]: 1 h; clearance [15]: 117 mL/min/kg; Vd [17]: 7.1 L/kg
Cc1cccc(F)c1-c1ccc2cnn(-c3ccc(N4CCN(C)CC4)cc3)c2c1 |  |  | 1470 |  | 
C[C@@H]1CN(c2cc(-n3ncc4ccc(-c5cnn6c5OCCC6)cc43)ccn2)C[C@H](C)N1C | 7 |  | 1460 | 7 | MRT [19]: 2.6 h; clearance [15]: 8.7 mL/min/kg; Vd [17]: 1.4 L/kg
COc1cccc(F)c1-c1cc2c(cn1)cnn2-c1cccc(N2CCNCC2)n1 | 446 | 29 | 3.8 | 204 | 
CCOc1cccc(F)c1-c1cc2c(cn1)cnn2-c1ccc(N2CCN(C)CC2)cc1 | 18 | 18 | 557 | 18 | 
Cc1ccccc1-c1cc2c(cn1)cnn2-c1ccc(N2CCN(C)CC2)cc1 | 24 |  | 410 | 24 | 
